# Results published in ChEMBL document CHEMBL1133661, “Synthesis and in vitro anti-mycobacterium activity of N-alkyl-1, 2-dihydro-2-thioxo-3-pyridinecarbothioamides. Preliminary toxicity and pharmacokinetic evaluation” (J Med Chem, 2000).
# How the values were obtained:
# Mycobacterium avium [1] = assay: In Vitro antimicrobial activity against the Mycobacterium avium complex (MAC) Wild type strain AN1; assay type: functional
# Summary of the method: (§1)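 MIC by radiometric broth dilution (BACTEC 460-TB) in 7H12 liquid medium containing 14C-palmitic acid. Growth read as 14CO2 release, recorded as growth index (0–999). Compounds stocked in DMSO; working solutions at 40-fold final concentration made in sterile distilled water. Ethambutol reference. MIC expressed in µg/mL.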
# Mycobacterium avium [2] = assay: In Vitro antimicrobial activity against the Mycobacterium avium complex (MAC) Wild type strain AN2; assay type: functional; summary of the method: as §1
# Mycobacterium avium [3] = assay: In Vitro antimicrobial activity against the Mycobacterium avium complex (MAC) Wild type strain AN3; assay type: functional; summary of the method: as §1
# Mycobacterium avium [4] = assay: In Vitro antimicrobial activity against the Mycobacterium avium complex (MAC) Wild type strain ISS 486; assay type: functional; summary of the method: as §1
# Mycobacterium avium [5] = assay: In Vitro antimicrobial activity against the Mycobacterium avium complex (MAC) strain ATCC 15769; assay type: functional; summary of the method: as §1
# [6] = system: Mycobacterium tuberculosis; assay: In Vitro antimicrobial activity against the Mycobacterium tuberculosis (MT) Wild type strain MT-1; assay type: functional; summary of the method: as §1
# [7] = system: Mycobacterium tuberculosis; assay: In Vitro antimicrobial activity against the Mycobacterium tuberculosis (MT) Wild type strain MT-2; assay type: functional; summary of the method: as §1
# [8] = system: Mycobacterium tuberculosis; assay: In Vitro antimicrobial activity against the Mycobacterium tuberculosis (MT) strain H-37-Rv ATCC; assay type: functional; summary of the method: as §1
# [9] = Clearance (CL) value in rats after intravenous administration.; assay type: ADME, organism-based; conditions: rat, in vivo, read-out: CI
# Summary of the method: (§2)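 Male Wistar rats (250-300 g), single 20 mg/kg i.v. dose in poly(ethylene glycol) 400, given through a permanent jugular-vein cannula that also served for blood sampling. Plasma levels measured by GC-MS (electron impact 70 eV; ions 233, 181, 168, 137, 104 monitored). Parameters derived by noncompartmental analysis.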
# [10] = Mean residence time (MRT) in rats after intravenous administration; assay type: ADME, organism-based; conditions: rat, in vivo; summary of the method: as §2
# [11] = Area under curve (AUC) value of the compound; assay type: ADME; summary of the method: as §2
# [12] = Elimination half life value after intravenous administration in rats; assay type: ADME, organism-based; conditions: rat, in vivo; summary of the method: as §2
# [13] = Volume of distribution in rats after intravenous administration; assay type: ADME, organism-based; conditions: rat, in vivo, read-out: Vss; summary of the method: as §2
# [14] = Mean residence time (MRT) in rats after intravenous administration.; assay type: ADME, organism-based; conditions: rat, in vivo; summary of the method: as §2
# Mycobacterium avium [15] = assay: In Vitro antimicrobial activity against Mycobacterium avium complex (MAC) strain ATCC 15769; assay type: functional; summary of the method: as §1
Compound,MIC (Mycobacterium avium [1]),MIC (Mycobacterium avium [2]),MIC (Mycobacterium avium [3]),MIC (Mycobacterium avium [4]),MIC (Mycobacterium avium [5]),MIC [6],MIC [7],MIC [8],clearance [9],MRT [10],AUC [11],half-life [12],Vd [13],MRT [14],MIC (Mycobacterium avium [15])
CCCCCCCCCCCCCCCC/N=C(\S)c1cccnc1S,8 µg/mL,8 µg/mL,8 µg/mL,8 µg/mL,8 µg/mL,16 µg/mL,32 µg/mL,16 µg/mL,–,–,–,–,–,–,–
CCCCCCC/N=C(\S)c1cccnc1S,4 µg/mL,4 µg/mL,4 µg/mL,4 µg/mL,2 µg/mL,2 µg/mL,2 µg/mL,0.5 µg/mL,50 mL/min,28.9 min,8250 ng·h/mL,28 min,1.28 L,–,–
CCCCCCCCCCCCCCCCCC/N=C(\S)c1cccnc1S,32 µg/mL,32 µg/mL,32 µg/mL,32 µg/mL,64 µg/mL,64 µg/mL,64 µg/mL,32 µg/mL,–,–,–,–,–,–,–
CC[C@@H](CO)NCCN[C@@H](CC)CO [ETHAMBUTOL],1 µg/mL,0.5 µg/mL,2 µg/mL,2 µg/mL,–,< 2 µg/mL,< 2 µg/mL,< 2 µg/mL,–,–,–,–,–,–,–
CC/N=C(\S)c1cccnc1S,4 µg/mL,8 µg/mL,8 µg/mL,4 µg/mL,4 µg/mL,1 µg/mL,1 µg/mL,0.5 µg/mL,20 mL/min,–,18500 ng·h/mL,37.2 min,0.93 L,47.6 min,–
S/C(=N\C1CCCCC1)c1cccnc1S,4 µg/mL,4 µg/mL,4 µg/mL,4 µg/mL,4 µg/mL,4 µg/mL,1 µg/mL,0.5 µg/mL,–,–,–,–,–,–,–
CCC/N=C(\S)c1cccnc1S,2 µg/mL,4 µg/mL,2 µg/mL,1 µg/mL,2 µg/mL,4 µg/mL,4 µg/mL,2 µg/mL,–,–,–,–,–,–,–
OCC/N=C(\S)c1cccnc1S,4 µg/mL,8 µg/mL,4 µg/mL,8 µg/mL,8 µg/mL,4 µg/mL,8 µg/mL,2 µg/mL,–,–,–,–,–,–,–
C/N=C(\S)c1cccnc1S,8 µg/mL,4 µg/mL,4 µg/mL,4 µg/mL,4 µg/mL,1 µg/mL,1 µg/mL,2 µg/mL,–,–,–,–,–,–,–
CCCCCCNC(=O)c1cccnc1S,–,–,–,–,8 µg/mL,8 µg/mL,16 µg/mL,8 µg/mL,–,–,–,–,–,–,–
CCCCCCCCCC/N=C(\S)c1cccnc1S,32 µg/mL,32 µg/mL,32 µg/mL,32 µg/mL,16 µg/mL,64 µg/mL,64 µg/mL,16 µg/mL,–,–,–,–,–,–,–
CCCCCCCCC/N=C(\S)c1cccnc1S,8 µg/mL,8 µg/mL,8 µg/mL,8 µg/mL,8 µg/mL,16 µg/mL,16 µg/mL,4 µg/mL,–,–,–,–,–,–,–
S=c1ssc2ncccc12,–,–,–,–,–,–,–,–,–,–,–,–,–,–,8 µg/mL
CCCCCC/N=c1\ssc2ncccc12.CCCCCCn1sc2ncccc2c1=S,–,–,–,–,8 µg/mL,8 µg/mL,8 µg/mL,4 µg/mL,–,–,–,–,–,–,–
O=c1ssc2ncccc12,–,–,–,–,2 µg/mL,8 µg/mL,8 µg/mL,4 µg/mL,–,–,–,–,–,–,–
CCCCC/N=C(\S)c1cccnc1S,1 µg/mL,2 µg/mL,1 µg/mL,1 µg/mL,1 µg/mL,4 µg/mL,4 µg/mL,2 µg/mL,–,–,–,–,–,–,–
CCCC/N=C(\S)c1cccnc1S,4 µg/mL,4 µg/mL,4 µg/mL,2 µg/mL,1 µg/mL,4 µg/mL,4 µg/mL,4 µg/mL,–,–,–,–,–,–,–
CCCCCCCC/N=C(\S)c1cccnc1S,8 µg/mL,4 µg/mL,4 µg/mL,8 µg/mL,4 µg/mL,4 µg/mL,4 µg/mL,1 µg/mL,–,–,–,–,–,–,–
CCCCCC/N=C(\S)c1cccnc1S,1 µg/mL,1 µg/mL,1 µg/mL,0.5 µg/mL,1 µg/mL,1 µg/mL,2 µg/mL,1 µg/mL,–,–,–,–,–,–,–
CCCCCCn1sc2ncccc2c1=O,–,–,–,–,16 µg/mL,8 µg/mL,8 µg/mL,16 µg/mL,–,–,–,–,–,–,–
